From ChEMBL document CHEMBL1240347, “MK-7009, a potent and selective inhibitor of hepatitis C virus NS3/4A protease” (Antimicrob Agents Chemother, 2010)
pEC50, pIC50: −log10 of the molar value.

Legend:
[1] = Cytotoxicity against […] cells; assay type: cell-based; details: HB1
[2] = Cmax in dog at 5 mg/kg, po by LC/MS/MS analysis; assay type: ADME, organism-based, Canis lupus familiaris; design: dose 5 mg/kg, route oral; details: in vivo
Summary of the method: (§1)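 Dosed orally as a solution in polyethylene glycol 400 (2.0 ml/kg), with n = 3. EDTA plasma was centrifuged off and held at −70°C. Drug levels were determined by LC/MS/MS following protein precipitation.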

[3] = test system: Hepatitis C virus; test: Antiviral activity against Hepatitis C virus containing NS3/4a ps32 sequence by transient cell-base protease activity; assay type: functional, organism-based, Hepacivirus hominis
Summary of the method: (§2)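 Transient cell-based phenotype assay of protease activity, using NS3/4A sequences cloned from plasma of HCV-infected patients. EC50s were determined.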

[4] = Plasma clearance in rat at 2 mg/kg, iv by LC/MS/MS analysis; assay type: ADME, organism-based; design: dose 2 mg/kg, route intravenous
Summary of the method: (§3)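 Fasted animals received an IV bolus in DMSO at 1.0 ml/kg for rats and 0.1 ml/kg for dogs and rhesus monkeys, at 2 mg/kg; n = 3 per species. Blood was drawn into EDTA tubes at set times, and plasma was separated by centrifugation and stored at −70°C. Drug was quantified by LC/MS/MS after protein precipitation.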

[5] = Plasma clearance in dog at 2 mg/kg, iv by LC/MS/MS analysis; assay type: ADME, organism-based, Canis lupus familiaris; design: dose 2 mg/kg, route intravenous
Summary of the method: (§4)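 Fasted animals received an intravenous bolus in DMSO at 1.0 ml/kg (rat), 0.1 ml/kg (dog) or 0.1 ml/kg (rhesus), with n = 3. Blood was drawn into EDTA tubes, and plasma was separated by centrifugation and stored at −70°C. Drug was quantified by LC/MS/MS after protein precipitation.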

[6] = test system: Hepatitis C virus; test: Antiviral activity against Hepatitis C virus genotype 1b infected in […] cell by cell-based HCV replicon assay in presence of 10% fetal bovine serum; assay type: functional, organism-based, Hepacivirus hominis
Summary of the method: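 Stable genotype 1b (con1) replicon cell line HB1, assayed in medium with 10% fetal bovine serum.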

[7] = test system: Hepatitis C virus; test: Antiviral activity against Hepatitis C virus containing NS3/4a ps33 sequence by transient cell-base protease activity; assay type: functional, organism-based, Hepacivirus hominis; summary of the method: as §2
[8] = test system: Hepatitis C virus; test: Antiviral activity against Hepatitis C virus containing NS3/4a ps36 sequence by transient cell-base protease activity; assay type: functional, organism-based, Hepacivirus hominis; summary of the method: as §2
[9] = target: T1, Cathepsin F (Homo sapiens, UniProt Q9UBX1); test: Inhibition of human Cathepsin F
T1 sequence (Q9UBX1 whole entry): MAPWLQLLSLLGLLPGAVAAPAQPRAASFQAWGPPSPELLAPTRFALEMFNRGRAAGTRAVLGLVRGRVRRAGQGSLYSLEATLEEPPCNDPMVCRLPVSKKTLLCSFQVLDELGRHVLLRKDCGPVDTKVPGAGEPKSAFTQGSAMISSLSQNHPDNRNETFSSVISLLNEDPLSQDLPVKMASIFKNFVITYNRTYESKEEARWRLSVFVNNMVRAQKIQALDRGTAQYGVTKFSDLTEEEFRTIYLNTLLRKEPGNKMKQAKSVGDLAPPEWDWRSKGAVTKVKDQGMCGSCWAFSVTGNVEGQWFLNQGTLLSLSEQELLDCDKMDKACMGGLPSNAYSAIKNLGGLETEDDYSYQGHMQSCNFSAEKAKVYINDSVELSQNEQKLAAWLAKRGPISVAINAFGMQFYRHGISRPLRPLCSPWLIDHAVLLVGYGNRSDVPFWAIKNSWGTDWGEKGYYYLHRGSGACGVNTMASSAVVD

[10] = test system: Hepatitis C virus; test: Antiviral activity against Hepatitis C virus containing NS3/4a ps41 sequence by transient cell-base protease activity; assay type: functional, organism-based, Hepacivirus hominis; summary of the method: as §2
[11] = target: Serine protease 1 (Homo sapiens, UniProt P07477); test: Inhibition of human Trypsin activity
Serine protease 1, sequence (P07477 whole entry): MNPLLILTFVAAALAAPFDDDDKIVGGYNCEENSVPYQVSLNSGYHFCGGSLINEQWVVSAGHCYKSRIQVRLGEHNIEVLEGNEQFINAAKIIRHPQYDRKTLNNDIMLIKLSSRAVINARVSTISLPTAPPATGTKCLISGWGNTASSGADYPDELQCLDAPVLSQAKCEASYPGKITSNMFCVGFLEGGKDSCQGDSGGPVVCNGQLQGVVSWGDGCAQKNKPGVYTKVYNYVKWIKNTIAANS

[12] = target: T2, Cathepsin K (Homo sapiens, UniProt P43235); test: Inhibition of human Cathepsin K
T2 sequence (P43235 whole entry): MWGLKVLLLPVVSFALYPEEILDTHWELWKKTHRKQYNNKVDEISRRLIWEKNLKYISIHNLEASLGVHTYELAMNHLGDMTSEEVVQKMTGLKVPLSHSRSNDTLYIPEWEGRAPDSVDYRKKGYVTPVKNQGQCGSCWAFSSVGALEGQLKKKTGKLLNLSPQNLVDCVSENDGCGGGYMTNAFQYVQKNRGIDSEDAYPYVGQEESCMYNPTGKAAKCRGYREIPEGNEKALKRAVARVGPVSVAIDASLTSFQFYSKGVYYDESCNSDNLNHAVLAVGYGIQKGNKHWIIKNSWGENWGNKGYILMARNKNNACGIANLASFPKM

[13] = test system: Hepatitis C virus; test: Antiviral activity against Hepatitis C virus genotype 2a infected in […] cell by cell-based HCV replicon assay in presence of 10% fetal bovine serum; assay type: functional, organism-based, Hepacivirus hominis
[14] = test system: Hepatitis C virus; test: Antiviral activity against Hepatitis C virus containing NS3/4a ps40 sequence by transient cell-base protease activity; assay type: functional, organism-based, Hepacivirus hominis; summary of the method: as §2
[15] = AUC (0-24 hrs) in rat at 2 mg/kg, iv by LC/MS/MS analysis; assay type: ADME, organism-based; design: time < 24 hr, dose 2 mg/kg, route intravenous; details: plasma; summary of the method: as §4
[16] = test system: Hepatitis C virus; test: Antiviral activity against Hepatitis C virus containing NS3/Q41R protease mutant activity by TaqMan-based assay; assay type: functional, organism-based, Hepacivirus hominis
[17] = Cmax in Chimpanzee at 10 mg/kg, po by LC/MS/MS analysis; assay type: ADME, organism-based, Pan troglodytes; design: dose 10 mg/kg, route oral; details: in vivo
Summary of the method: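 Two HCV-uninfected chimpanzees (about 57 and 52 kg) drank the dose voluntarily in a chocolate milk vehicle (0.67 ml/kg). EDTA plasma was stored at −70°C and quantified by LC/MS/MS after protein precipitation.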

[18] = Volume of distribution in rat at 2 mg/kg, iv by LC/MS/MS analysis; assay type: ADME, organism-based; design: dose 2 mg/kg, route intravenous; details: in vivo; summary of the method: as §3
[19] = Metabolic stability in rhesus monkey liver assessed as drug level at 5 mg/kg, po after 24 hrs by LC/MS/MS analysis; assay type: ADME, organism-based, Macaca mulatta; design: dose 5 mg/kg, route oral; details: read-out: Drug uptake
Summary of the method: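 Single oral dose in polyethylene glycol 400 (2.0 ml/kg). A liver biopsy (~200 μl) was taken under sedation and homogenized in 4 volumes of deionized water. Drug was quantified by LC/MS/MS after protein precipitation.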

[20] = Inhibition of human Chymotrypsin
[21] = test system: Pan troglodytes; test: AUC in chimpanzee at 10 mg/kg, po from 0 to 24 hrs by LC/MS/MS analysis; details: in vivo
[22] = test system: Hepatitis C virus; test: Antiviral activity against Hepatitis C virus genotype 1b infected in […] cell by cell-based HCV replicon assay in presence of 50% normal human serum; assay type: functional, organism-based, Hepacivirus hominis
Summary of the method: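 Stable genotype 1b (con1) replicon cell line HB1, assayed in the presence of 50% normal human serum.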

[23] = test system: Hepatitis C virus genotype 1b; test: Antiviral activity against Hepatitis C virus genotype 1b containing NS3/con1 protease mutant by TaqMan-based assay; details: subtype 1b
[24] = Cmax in rhesus monkey at 5 mg/kg, po by LC/MS/MS analysis; assay type: ADME, organism-based, Macaca mulatta; design: dose 5 mg/kg, route oral; details: in vivo; summary of the method: as §1
[25] = target: Cathepsin B (Homo sapiens, UniProt P07858); test: Inhibition of human Cathepsin B
[26] = Volume of distribution in rhesus monkey at 2 mg/kg, iv by LC/MS/MS analysis; assay type: ADME, organism-based, Macaca mulatta; design: dose 2 mg/kg, route intravenous; details: in vivo; summary of the method: as §3

## CC[C@@H]1C[C@]1(NC(=O)[C@@H]1C[C@@H]2CN1C(=O)[C@H](C(C)(C)C)NC(=O)OCC(C)(C)CCCCc1cccc3c1CN(C3)C(=O)O2)C(=O)NS(=O)(=O)C1CC1 [VANIPREVIR]
[1]
  pEC50: < 4.30
[2]
  Cmax: 500 nM
[3]
  pEC50: 8.42
[4]
  clearance: 74 mL/min/kg
[5]
  clearance: 11 mL/min/kg
[6]
  pEC50: 8.30
[7]
  pEC50: 8.02
[8]
  pEC50: 8.31
[9]
  pIC50: < 5.00
[10]
  pEC50: 7.72
[11]
  pIC50: < 5.00
[12]
  pIC50: < 5.00
[13]
  pEC50: 7.82
[14]
  pEC50: 8.54
[15]
  AUC(0-t) at 24 h: 0.6 µM·h
[16]
  pEC50: 8.28
[17]
  Cmax: 900 nM
[18]
  Vd: 1.9 L/kg
[19]
  concentration at 24 h: 200 nM
[20]
  pIC50: 6.28
[21]
  AUC: 5.2 µM·h
[22]
  pEC50: 7.89
[23]
  pEC50: 8.80
[24]
  Cmax: 10 nM
[25]
  pIC50: < 5.00
[26]
  Vd: 0.4 L/kg
